Test results as given in ChEMBL document CHEMBL1765020, “Synthesis and structure-affinity relationships of novel dibenzylideneacetone derivatives as probes for β-amyloid plaques” (J Med Chem, 2011).

test: Displacement of [125I]IMPY from amyloid beta (1 to 42) aggregate after 2 hrs by gamma counting
Method in brief: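 Competition binding in 1 mL PBS (0.2 M, pH 7.4). Aggregated Aβ1-42 fibrils (60 nM final) with [125I]IMPY and inhibitor at 10^-5 to 10^-10 M, added in ethanol. Nonspecific binding was defined with 1 μM IMPY. Incubated 2 h at 37 °C with shaking, then vacuum-filtered through glass fibre filters and the bound fraction gamma-counted. IC50 was converted to Ki by Cheng-Prusoff; triplicate, mean ± SD.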

Row | Structure (SMILES) | Ki
1 | CN(C)c1ccc(/C=C/C(=O)/C=C/c2ccccc2[N+](=O)[O-])cc1 | 18.8 nM
2 | CN(C)c1ccc(/C=C2\CCC/C(=C\c3ccc(N(C)C)cc3)C2=O)cc1 | 1 nM
3 | COc1ccc(/C=C/C(=O)/C=C/c2ccc(N(C)C)cc2)cc1OC | 5.4 nM
4 | CNc1cccc(/C=C/C(=O)/C=C/c2ccc(N(C)C)cc2)c1 | 8.1 nM
5 | CN(C)c1ccc(/C=C/C(=O)/C=C/c2ccc(Cl)nc2)cc1 | 2.2 nM
6 | CN(C)c1ccc(/C=C/C(=O)/C=C/c2ccc(C(F)(F)F)cc2)cc1 | 0.8 nM
7 | O=C1/C(=C/c2ccccc2)CCC/C1=C\c1ccccc1 [2,6-DIBENZYLIDENECYCLOHEXANONE] | 704 nM
8 | CN(C)c1ccc(/C=C/C(=O)/C=C/c2ccc(C(=O)O)cc2)cc1 | 78.1 nM
9 | CN(C)c1ccc(/C=C/C(=O)/C=C/c2ccc(O)cc2)cc1 | 6.8 nM
10 | CN(C)c1ccc(/C=C/C(=O)/C=C/c2cccc(I)c2)cc1 | 5.5 nM
11 | CN(C)c1ccc(/C=C/C(=O)/C=C/c2cc(Br)ccc2O)cc1 | 16.2 nM
12 | CN(C)c1ccc(/C=C/C(=O)/C=C/c2ccc(OC(c3ccccc3)(c3ccccc3)c3ccccc3)cc2)cc1 | 2.8 nM
13 | O=C(/C=C/c1ccccc1)/C=C/c1ccccc1 | 242 nM
14 | O=C1/C(=C/c2ccc(Cl)cc2)CCC/C1=C\c1ccc(Cl)cc1 | 11.4 nM
15 | CN(C)c1ccc(/C=C/C(=O)/C=C/c2ccc([N+](=O)[O-])cc2)cc1 | 5.2 nM
16 | CN(C)c1ccc(/C=C/C(=O)/C=C/c2ccc(OCc3ccccc3)cc2)cc1 | 2 nM
17 | CN(C)c1ccc(/C=C/C(=O)/C=C/c2ccccc2Cl)cc1 | 0.9 nM
18 | CN(C)c1ccc(/C=C/C(=O)/C=C/c2ccc(OCCF)cc2)cc1 | 5.6 nM
19 | CN(C)c1ccc(/C=C/C(=O)/C=C/c2c(F)cccc2Cl)cc1 | 9.2 nM
20 | CNc1ccc(/C=C/C(=O)/C=C/c2ccc(N(C)C)cc2)cc1 | 2.9 nM
21 | CN(C)c1ccc(/C=C/C(=O)/C=C/c2ccc(OCCOCCF)cc2)cc1 | 4.4 nM
22 | COc1cc(/C=C/C(=O)CC(=O)/C=C/c2ccc(O)c(OC)c2)ccc1O [CURCUMIN] | 49.8 nM

Row | Structure (SMILES) | Ki
23 | COc1ccc(/C=C/C(=O)/C=C/c2ccc(N(C)C)cc2)c(OC)c1 | 2.8 nM
24 | O=C(/C=C/c1ccc(Cl)cc1)/C=C/c1ccc(Cl)cc1 | 9 nM
25 | CN(C)c1ccc(/C=C/C(=O)/C=C/c2ccc(Br)s2)cc1 | 3.8 nM
26 | CN(C)c1ccc(/C=C/C(=O)/C=C/c2ccccn2)cc1 | 23 nM
27 | CN(C)c1ccc(/C=C/C(=O)/C=C/c2ccc[nH]2)cc1 | 5.8 nM
28 | CN(C)c1ccc(/C=C/C(=O)/C=C/c2cccc(N(C)C)c2)cc1 | 8 nM
29 | CN(C)c1ccc(/C=C/C(=O)/C=C/c2cccc(Oc3ccccc3)c2)cc1 | 3.8 nM
30 | Cc1ccc(/C=C/C(=O)/C=C/c2ccc(N(C)C)cc2)cc1 | 1.3 nM
31 | CN(C)c1ccc(/C=C/C(=O)/C=C/c2ccc(Br)cc2)cc1 | 2.8 nM
32 | CN(C)c1ccc(/C=C/C(=O)/C=C/c2ccccc2O)cc1 | 28.2 nM
33 | CN(C)c1ccc(/C=C/C(=O)/C=C/c2ccc(N(c3ccccc3)c3ccccc3)cc2)cc1 | 131 nM
34 | CN(C)c1ccc(/C=C/C(=O)/C=C/c2ccco2)cc1 | 8.5 nM
35 | CN(C)c1ccc(/C=C/C(=O)/C=C/c2ccc3[nH]ccc3c2)cc1 | 4.2 nM
36 | CN(C)c1ccc(/C=C/C(=O)/C=C/c2cccc(N)c2)cc1 | 13.7 nM
37 | Nc1ccc(/C=C/C(=O)/C=C/c2ccc(I)cc2)cc1 | 7 nM
38 | CN(C)c1ccc(/C=C/C(=O)/C=C/c2ccc(F)cc2)cc1 | 3.7 nM
39 | COc1ccc(/C=C/C(=O)/C=C/c2ccc(OC)cc2)cc1 | 6.5 nM
40 | COc1cc(/C=C/C(=O)/C=C/c2ccc(N(C)C)cc2)cc(OC)c1 | 4.7 nM
41 | CN(C)c1ccc(/C=C/C(=O)/C=C/c2ccccc2N)cc1 | 8.4 nM
42 | COc1cc(OC)c(/C=C/C(=O)/C=C/c2ccc(N(C)C)cc2)c(OC)c1 | 39.1 nM
43 | CNc1ccccc1/C=C/C(=O)/C=C/c1ccc(N(C)C)cc1 | 2640 nM
44 | CN(C)c1ccc(/C=C/C(=O)/C=C/c2ccccc2OCc2ccccc2)cc1 | 18.6 nM

Row | Structure (SMILES) | Ki
45 | CN(C)c1ccc(/C=C/C(=O)/C=C/c2c(Cl)cccc2Cl)cc1 | 18.5 nM
46 | CN(C)c1ccc(/C=C/C(=O)/C=C/c2cc(C(F)(F)F)cc(C(F)(F)F)c2)cc1 | 4 nM
47 | CN(C)c1ccc(/C=C/C(=O)/C=C/c2ccc(I)nc2)cc1 | 4.8 nM
48 | COc1ccc(/C=C/C(=O)/C=C/c2ccc(N(C)C)cc2)cc1 | 0.7 nM
49 | CN(C)c1ccc(/C=C/C(=O)/C=C/c2ccc(-c3ccc(Br)s3)s2)cc1 | 11.7 nM
50 | COc1ccc(/C=C2\CCC/C(=C\c3ccc(OC)cc3)C2=O)cc1 | 24.8 nM
51 | CN(C)c1ccc(/C=C/C(=O)/C=C/c2ccccc2)cc1 | 1.2 nM
52 | CN(C)c1ccc(/C=C/C(=O)/C=C/c2ccc(N)cc2)cc1 | 3.7 nM
53 | CN(C)c1ccc(/C=C/C(=O)/C=C/c2ccc(N(C)C)cc2)cc1 | 2.7 nM
54 | CN(C)c1ccc(/C=C/C(=O)/C=C/c2ccc(Br)nc2)cc1 | 2.3 nM
55 | COc1ccc2cc(/C=C/C(=O)/C=C/c3ccc(N(C)C)cc3)ccc2c1 | 2.5 nM
56 | CN(C)c1ccc(/C=C/C(=O)/C=C/c2cccc(Br)c2)cc1 | 1.9 nM
57 | CN(C)c1ccc(/C=C/C(=O)/C=C/c2ccc3c(c2)OCO3)cc1 | 1.8 nM
58 | CN(C)c1ccc(/C=C/C(=O)/C=C/c2cccc(F)c2)cc1 | 1.2 nM
59 | CN(C)c1ccc(/C=C/C(=O)/C=C/c2cccs2)cc1 | 5.3 nM
60 | COc1cc(/C=C/C(=O)/C=C/c2ccc(N(C)C)cc2)ccc1OCc1ccccc1 | 4.1 nM
61 | CN(C)c1ccc(/C=C/C(=O)/C=C/c2ccc(Cl)cc2)cc1 | 1.1 nM
62 | CN(C)c1ccc(/C=C/C(=O)/C=C/c2cc([N+](=O)[O-])ccc2OCc2ccccc2)cc1 | 33.3 nM
63 | CCN(CC)c1ccc(/C=C/C(=O)/C=C/c2ccc(N(C)C)cc2)cc1 | 15.7 nM
64 | COc1cc(/C=C/C(=O)/C=C/c2ccc(N(C)C)cc2)cc(OC)c1OC | 5.2 nM
65 | CN(C)c1ccc(/C=C/C(=O)/C=C/c2cccc([N+](=O)[O-])c2)cc1 | 4 nM
